{"source": "ChEMBL document CHEMBL1155777", "about": "“Increased survival after gemfibrozil treatment of severe mouse influenza” (Antimicrob Agents Chemother, 2007)", "key": {"[1]": {"system": "H2N2 subtype", "assay": "Antiviral activity against Influenza A virus (A/Japan/305/57(H2N2)) infected BALB/c mouse assessed as infection-induced weight loss at 60 mg/kg, ip administered once daily from day 4 to 10 post viral challenge measured on day 12 postinfection", "format": "functional, Influenza A virus (A/Japan/305/1957(H2N2))", "details": "route intraperitoneal", "how_it_was_run": "(§1)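 Gemfibrozil in 100% propylene glycol, 10 µl/mouse i.p., once daily days 4–10 after virus exposure; vehicle-only controls on the same days. Mice weighed before infection, then daily days 4–12 inclusive; loss tracked against pre-infection weight.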"}, "[2]": {"system": "H2N2 subtype", "assay": "Antiviral activity against Influenza A virus (A/Japan/305/57(H2N2)) infected BALB/c mouse assessed as infection-induced weight loss at 60 mg/kg, ip administered once daily from day 4 to 10 post viral challenge measured on day 10 postinfection", "format": "functional, Influenza A virus (A/Japan/305/1957(H2N2))", "details": "route intraperitoneal", "how_it_was_run": "as §1"}, "[3]": {"system": "H2N2 subtype", "assay": "Antiviral activity against Influenza A virus (A/Japan/305/57(H2N2)) infected BALB/c mouse assessed as infection-induced weight loss at 40 mg/kg, ip administered once daily from day 4 to 10 post viral challenge measured on day 8 postinfection", "format": "functional, Influenza A virus (A/Japan/305/1957(H2N2))", "details": "route intraperitoneal", "how_it_was_run": "as §1"}, "[4]": {"system": "H2N2 subtype", "assay": "Antiviral activity against Influenza A virus (A/Japan/305/57(H2N2)) infected BALB/c mouse assessed as infection-induced weight loss at 60 mg/kg, ip administered once daily from day 4 to 10 post viral challenge measured on day 4 postinfection", "format": "functional, Influenza A virus (A/Japan/305/1957(H2N2))", "details": "route intraperitoneal", "how_it_was_run": "as §1"}, "[5]": {"system": "H2N2 subtype", "assay": "Antiviral activity against Influenza A virus (A/Japan/305/57(H2N2)) infected BALB/c mouse assessed as infection-induced weight loss at 20 mg/kg, ip administered once daily from day 4 to 10 post viral challenge measured on day 4 postinfection", "format": "functional, Influenza A virus (A/Japan/305/1957(H2N2))", "details": "route intraperitoneal", "how_it_was_run": "as §1"}, "[6]": {"system": "H2N2 subtype", "assay": "Antiviral activity against Influenza A virus (A/Japan/305/57(H2N2)) infected BALB/c mouse assessed as infection-induced weight loss at 60 mg/kg, ip administered once daily from day 4 to 10 post viral challenge measured on day 8 postinfection", "format": "functional, Influenza A virus (A/Japan/305/1957(H2N2))", "details": "route intraperitoneal", "how_it_was_run": "as §1"}, "[7]": {"system": "H2N2 subtype", "assay": "Antiviral activity against Influenza A virus (A/Japan/305/57(H2N2)) infected BALB/c mouse assessed as mouse survival at 20 mg/kg, ip administered once daily from day 4 to 10 post viral challenge", "format": "functional, Influenza A virus (A/Japan/305/1957(H2N2))", "details": "96 h, route intraperitoneal", "how_it_was_run": "(§2)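 Propylene glycol vehicle, 10 µl/mouse i.p., once daily days 4–10 post-infection; vehicle controls. Survival followed 30 days. 20/40/60 mg/kg in one experiment (n = 9–10 per group); 60 mg/kg also pooled from four experiments (vehicle n = 50, drug n = 46). Log rank test on survival time; Cox proportional hazards model for hazard ratios.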"}, "[8]": {"system": "H2N2 subtype", "assay": "Antiviral activity against Influenza A virus (A/Japan/305/57(H2N2)) infected BALB/c mouse assessed as infection-induced weight loss at 20 mg/kg, ip administered once daily from day 4 to 10 post viral challenge measured on day 12 postinfection", "format": "functional, Influenza A virus (A/Japan/305/1957(H2N2))", "details": "route intraperitoneal", "how_it_was_run": "as §1"}, "[9]": {"system": "H2N2 subtype", "assay": "Antiviral activity against Influenza A virus (A/Japan/305/57(H2N2)) infected BALB/c mouse assessed as mouse survival at 40 mg/kg, ip administered once daily from day 4 to 10 post viral challenge", "format": "functional, Influenza A virus (A/Japan/305/1957(H2N2))", "details": "96 h, route intraperitoneal", "how_it_was_run": "as §2"}, "[10]": {"system": "H2N2 subtype", "assay": "Antiviral activity against Influenza A virus (A/Japan/305/57(H2N2)) infected BALB/c mouse assessed as infection-induced weight loss at 40 mg/kg, ip administered once daily from day 4 to 10 post viral challenge measured on day 12 postinfection", "format": "functional, Influenza A virus (A/Japan/305/1957(H2N2))", "details": "route intraperitoneal", "how_it_was_run": "as §1"}, "[11]": {"system": "H2N2 subtype", "assay": "Antiviral activity against Influenza A virus (A/Japan/305/57(H2N2)) infected BALB/c mouse assessed as infection-induced weight loss at 40 mg/kg, ip administered once daily from day 4 to 10 post viral challenge measured on day 6 postinfection", "format": "functional, Influenza A virus (A/Japan/305/1957(H2N2))", "details": "route intraperitoneal", "how_it_was_run": "as §1"}, "[12]": {"system": "H2N2 subtype", "assay": "Antiviral activity against Influenza A virus (A/Japan/305/57(H2N2)) infected BALB/c mouse assessed as infection-induced weight loss at 40 mg/kg, ip administered once daily from day 4 to 10 post viral challenge measured on day 4 postinfection", "format": "functional, Influenza A virus (A/Japan/305/1957(H2N2))", "details": "route intraperitoneal", "how_it_was_run": "as §1"}, "[13]": {"system": "H2N2 subtype", "assay": "Antiviral activity against Influenza A virus (A/Japan/305/57(H2N2)) infected BALB/c mouse assessed as infection-induced weight loss at 20 mg/kg, ip administered once daily from day 4 to 10 post viral challenge measured on day 6 postinfection", "format": "functional, Influenza A virus (A/Japan/305/1957(H2N2))", "details": "route intraperitoneal", "how_it_was_run": "as §1"}, "[14]": {"assay": "Toxicity in mouse assessed as lethal dose", "format": "organism-based", "details": "in vivo"}, "[15]": {"system": "H2N2 subtype", "assay": "Antiviral activity against Influenza A virus (A/Japan/305/57(H2N2)) infected BALB/c mouse assessed as infection-induced weight loss at 20 mg/kg, ip administered once daily from day 4 to 10 post viral challenge measured on day 10 postinfection", "format": "functional, Influenza A virus (A/Japan/305/1957(H2N2))", "details": "route intraperitoneal", "how_it_was_run": "as §1"}, "[16]": {"system": "H2N2 subtype", "assay": "Antiviral activity against Influenza A virus (A/Japan/305/57(H2N2)) infected BALB/c mouse assessed as mouse survival at 60 mg/kg, ip administered once daily from day 4 to 10 post viral challenge", "format": "functional, Influenza A virus (A/Japan/305/1957(H2N2))", "details": "96 h, route intraperitoneal", "how_it_was_run": "as §2"}, "[17]": {"system": "H2N2 subtype", "assay": "Antiviral activity against Influenza A virus (A/Japan/305/57(H2N2)) infected BALB/c mouse assessed as infection-induced weight loss at 20 mg/kg, ip administered once daily from day 4 to 10 post viral challenge measured on day 8 postinfection", "format": "functional, Influenza A virus (A/Japan/305/1957(H2N2))", "details": "route intraperitoneal", "how_it_was_run": "as §1"}, "[18]": {"system": "Mus musculus", "assay": "Increase in survival of LPS-induced BALB/c mouse severe systemic infection model at 60 mg/kg, ip administered as single dose 1 hr before LPS challenge", "format": "functional", "details": "route intraperitoneal", "how_it_was_run": "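LPS (E. coli O111:B4) 30 mg/kg i.p.; single 60 mg/kg i.p. dose in propylene glycol given 1 h before LPS; vehicle-only controls. n = 20 per group, single experiment; survival followed 14 days; log rank test.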"}, "[19]": {"system": "H2N2 subtype", "assay": "Antiviral activity against Influenza A virus (A/Japan/305/57(H2N2)) infected BALB/c mouse assessed as infection-induced weight loss at 40 mg/kg, ip administered once daily from day 4 to 10 post viral challenge measured on day 10 postinfection", "format": "functional, Influenza A virus (A/Japan/305/1957(H2N2))", "details": "route intraperitoneal", "how_it_was_run": "as §1"}, "[20]": {"system": "H2N2 subtype", "assay": "Antiviral activity against Influenza A virus (A/Japan/305/57(H2N2)) infected BALB/c mouse assessed as infection-induced weight loss at 60 mg/kg, ip administered once daily from day 4 to 10 post viral challenge measured on day 6 postinfection", "format": "functional, Influenza A virus (A/Japan/305/1957(H2N2))", "details": "route intraperitoneal", "how_it_was_run": "as §1"}, "[21]": {"system": "Mus musculus", "assay": "Increase in survival of LPS-induced BALB/c mouse severe systemic infection model at 60 mg/kg, ip administered as single dose 2 hrs before LPS challenge", "format": "functional", "details": "route intraperitoneal"}}}
{"smiles": "Cc1ccc(C)c(OCCCC(C)(C)C(=O)O)c1", "note": "[GEMFIBROZIL]", "values": [{"measurement": "Activity", "setting": "[1]", "value": 81.8, "unit": "%"}, {"measurement": "Activity", "setting": "[2]", "value": 78, "unit": "%"}, {"measurement": "Activity", "setting": "[3]", "value": 72.2, "unit": "%"}, {"measurement": "Activity", "setting": "[4]", "value": 86.5, "unit": "%"}, {"measurement": "Activity", "setting": "[5]", "value": 87.9, "unit": "%"}, {"measurement": "Activity", "setting": "[6]", "value": 73.2, "unit": "%"}, {"measurement": "survival at 20 mg/kg", "setting": "[7]", "value": 30, "unit": "%"}, {"measurement": "Activity", "setting": "[8]", "value": 79, "unit": "%"}, {"measurement": "survival at 40 mg/kg", "setting": "[9]", "value": 44, "unit": "%"}, {"measurement": "Activity", "setting": "[10]", "value": 77.1, "unit": "%"}, {"measurement": "Activity", "setting": "[11]", "value": 75.6, "unit": "%"}, {"measurement": "Activity", "setting": "[12]", "value": 87, "unit": "%"}, {"measurement": "Activity", "setting": "[13]", "value": 77.5, "unit": "%"}, {"measurement": "LD50", "setting": "[14]", "value": 3160, "unit": "mg/kg"}, {"measurement": "Activity", "setting": "[15]", "value": 75.2, "unit": "%"}, {"measurement": "survival at 60 mg/kg", "setting": "[16]", "value": 52, "unit": "%"}, {"measurement": "Activity", "setting": "[17]", "value": 75.1, "unit": "%"}, {"measurement": "survival at 60 mg/kg", "setting": "[18]", "value": 25, "unit": "%"}, {"measurement": "Activity", "setting": "[19]", "value": 73.4, "unit": "%"}, {"measurement": "Activity", "setting": "[20]", "value": 77.1, "unit": "%"}, {"measurement": "survival at 60 mg/kg", "setting": "[21]", "value": 10, "unit": "%"}]}
